From ChEMBL document CHEMBL1137350, “Discovery of a new class of macrocyclic antagonists to the human motilin receptor” (J Med Chem, 2006) come the findings set out here.

In test [1] the target is T1, Motilin receptor (Homo sapiens, UniProt O43193). Description: Displacement of [125I]motilin from human MOTR. Summed up:
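Competition binding on isolated membranes expressing human motilin receptor, with radioiodinated porcine motilin ([125I]-motilin) as tracer. 11-point concentration curves gave Ki, with a top test concentration of 10 µM. Compounds came from 10 mM DMSO stocks stored at -60 °C.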
For orientation: In a radioligand displacement assay an active substance lowers the binding of a labelled ligand.

Test [2] concerns the target T1, Motilin receptor. Description: Activity at human MOTR expressed in CHO cells assessed as inhibition of motilin-induced calcium release upto 10 uM. In kind it is functional, cell-based. The following applies: filed as antagonist. The essentials: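 Aequorin luminescence assay on whole CHO cells expressing cloned human motilin receptor, measuring inhibition of motilin-induced Ca2+ release. Agonist activity was also checked at concentrations up to 10 µM. Compounds were TFA salts held as 10 mM DMSO stocks at -60 °C.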

T1 sequence (O43193 whole entry): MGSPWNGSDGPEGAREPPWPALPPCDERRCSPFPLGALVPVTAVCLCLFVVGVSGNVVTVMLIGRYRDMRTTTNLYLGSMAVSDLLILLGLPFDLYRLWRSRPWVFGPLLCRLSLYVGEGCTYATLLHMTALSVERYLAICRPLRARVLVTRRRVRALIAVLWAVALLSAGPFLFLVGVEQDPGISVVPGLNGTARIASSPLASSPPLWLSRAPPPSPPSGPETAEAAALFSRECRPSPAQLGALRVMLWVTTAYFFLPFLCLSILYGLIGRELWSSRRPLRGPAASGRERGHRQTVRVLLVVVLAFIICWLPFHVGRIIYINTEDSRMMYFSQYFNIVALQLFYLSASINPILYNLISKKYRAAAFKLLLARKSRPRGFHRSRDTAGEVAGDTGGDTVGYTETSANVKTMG

A word on the Ki: it is a dissociation constant, usually derived from enzyme kinetics or from competition with a known ligand. Regarding `CCC[C@@H]1NC(=O)[C@@H](C(C)C)N(C)C(=O)[C@@H](Cc2ccc(O)cc2)NCCOc2ccccc2CCCNC1=O`, the Ki at Motilin receptor [1] was > 10000 nM. In addition, on Motilin receptor [2], the Activity result is “Antagonist”. For `CCC[C@@H]1NC(=O)[C@@H](C(C)C)NC(=O)[C@@H](CCCCN)NCCOc2ccccc2/C=C/CNC1=O` the same measures were > 10000 nM and “Antagonist”. For `CCC[C@@H]1NC(=O)[C@@H](Cc2ccccc2)NC(=O)[C@@H](Cc2ccc(O)cc2)NCCOc2ccccc2/C=C/CNC1=O` the same measures were 1520 nM and “Antagonist”.

On Motilin receptor [1], `CCC[C@@H]1OC(=O)[C@@H](C(C)C)NC(=O)[C@@H](Cc2ccc(O)cc2)NCCOc2ccccc2CCCNC1=O` displayed a Ki of 1880 nM. Moreover, the Activity entry at Motilin receptor [2] is “Antagonist”. The matching figures for `CCC[C@@H]1NC(=O)[C@@H](C(C)C)OC(=O)[C@@H](Cc2ccc(O)cc2)NCCOc2ccccc2CCCNC1=O`: 192 nM and “Antagonist”. `CCC[C@@H]1NC(=O)[C@@H](C(C)C)NC(=O)[C@@H](Cc2ccc(O)cc2)NCCCc2ccccc2/C=C\CCNC1=O` came in with a Ki at Motilin receptor [1] of 7290 nM. Moreover, the Activity entry at Motilin receptor [2] was “Antagonist”. For `CCC[C@@H]1NC(=O)[C@@H](C(C)C)NC(=O)[C@@H](Cc2ccc(O)cc2)NCCc2ccccc2CCCNC1=O` the same measures were > 10000 nM and “Antagonist”.

In the case of `CCC[C@@H]1NC(=O)[C@@H](C(C)C)NC(=O)[C@@H](CCC(=O)O)NCCOc2ccccc2/C=C/CNC1=O`, the Ki at Motilin receptor [1] was > 10000 nM. Also, the Activity result on Motilin receptor [2] was “Antagonist”. For `CCC[C@@H]1NC(=O)[C@@H](C(C)C)NC(=O)[C@@H](Cc2ccc(O)cc2)NCCCCCCCCNC1=O` the same measures were 1200 nM and “Antagonist”. For `CCC[C@@H]1NC(=O)[C@@H](C(C)C)NC(=O)[C@@H](CC2CCCCC2)NCCOc2ccccc2CCCNC1=O`, the affinity on Motilin receptor [1], expressed as Ki, was 3250 nM. Further, on Motilin receptor [2], the Activity result was “Antagonist”.

Compound `CCC[C@@H]1NC(=O)[C@@H](C(C)C)NC(=O)[C@@H](Cc2ccc(O)cc2)NC/C=C/CCNC1=O` registered a Ki on Motilin receptor [1] of 701 nM. On Motilin receptor [2], the Activity entry is “Antagonist”.

As for `CCC[C@@H]1NC(=O)[C@@H](CCC(=O)O)NC(=O)[C@@H](Cc2ccc(O)cc2)NCCOc2ccccc2/C=C/CNC1=O`, the inhibition constant (Ki) at Motilin receptor [1] was determined as 4900 nM. Besides, on Motilin receptor [2], the Activity entry was “Antagonist”.

`CCC[C@H]1NC(=O)[C@@H](C(C)C)NC(=O)[C@@H](Cc2ccc(O)cc2)NCCOc2ccccc2/C=C/CNC1=O` came in with a Ki on Motilin receptor [1] of 335 nM. On Motilin receptor [2], the Activity entry was “Antagonist”. At Motilin receptor [1], `CCC[C@@H]1NC(=O)[C@@H](C(C)C)NNC(=O)[C@@H](Cc2ccc(O)cc2)NCCOc2ccccc2CCCNC1=O` returned a Ki of 2370 nM. For the same compound, the Activity entry on Motilin receptor [2] is “Antagonist”.

For the compound `CCC[C@@H]1NC(=O)[C@@H](CO)NC(=O)[C@@H](Cc2ccc(O)cc2)NCCOc2ccccc2/C=C/CNC1=O`, the Ki on Motilin receptor [1] is > 10000 nM. Also, the Activity entry at Motilin receptor [2] was “Antagonist”. For `CCC[C@@H]1NC(=O)[C@@H](C(C)C)NC(=O)[C@@H](Cc2ccc(O)cc2)NCCOc2ccccc2CCNC1=O` the same measures were 982 nM and “Antagonist”.

For `CCC[C@@H]1NC(=O)[C@@H](C(C)C)NC(=O)[C@@H](Cc2ccc3ccccc3c2)NCCOc2ccccc2CCCNC1=O`, the Ki at Motilin receptor [1] is 79 nM. Also, the Activity entry at Motilin receptor [2] was “Antagonist”. For `CC(C)[C@H]1NC(=O)[C@@H](Cc2ccc(O)cc2)NCCOc2ccccc2/C=C/CNC(=O)[C@H](CC(=O)O)NC1=O` the same measures were 2550 nM and “Antagonist”.

With `CCC[C@@H]1NC(=O)[C@H](C(C)C)NC(=O)[C@@H](Cc2ccc(O)cc2)NCCOc2ccccc2/C=C/CNC1=O`, the Ki on Motilin receptor [1] was > 10000 nM. The Activity entry at Motilin receptor [2] was “Antagonist”. The matching figures for `CC(C)[C@H]1NC(=O)[C@@H](Cc2ccc(O)cc2)NCCOc2ccccc2/C=C/CNC(=O)[C@H](CO)NC1=O`: 650 nM and “Antagonist”. For `CCC[C@@H]1NC(=O)[C@@H](C(C)C)NC(=O)[C@@H](Cc2ccc(O)cc2)NCCc2ccccc2CCCCNC1=O` the same measures were 6060 nM and “Antagonist”.

In turn, `CCC[C@@H]1NC(=O)[C@@H](C(C)C)NC(=O)[C@@H](Cc2ccc(O)cc2)NCCOc2ccccc2CCCNC1=O` showed a Ki at Motilin receptor [1] of 55 nM. The Activity entry at Motilin receptor [2] is “Antagonist”. For `CCC[C@@H]1NC(=O)[C@@H](C(C)C)NC(=O)[C@@H](Cc2c[nH]c3ccccc23)NCCOc2ccccc2CCCNC1=O` the same measures were 255 nM and “Antagonist”. The matching figures for `CCC[C@@H]1NC(=O)[C@@H](C(C)C)NC(=O)[C@@H](Cc2ccc(O)cc2)NCCCCc2ccccc2CCNC1=O`: 6060 nM and “Antagonist”. For `CCC[C@@H]1NC(=O)[C@@H](C(C)C)NC(=O)[C@@H](Cc2ccc(O)cc2)NCCCc2ccccc2CCNC1=O` the same measures were > 10000 nM and “Antagonist”.

`CCC[C@@H]1NC(=O)[C@@H](C(C)C)NC(=O)[C@@H](C(C)C)NCCOc2ccccc2/C=C/CNC1=O`: affinity at Motilin receptor [1] was put at a Ki of 3570 nM. The Activity result on Motilin receptor [2] was “Antagonist”. The matching figures for `CCC[C@@H]1NC(=O)[C@@H](C(C)C)NC(=O)[C@@H](CCc2ccccc2)NCCOc2ccccc2CCCNC1=O`: 1490 nM and “Antagonist”. The matching figures for `CC(C)[C@H]1NC(=O)[C@@H](Cc2ccc(O)cc2)NCCOc2ccccc2/C=C/CNC(=O)[C@H](CCCCN)NC1=O`: 664 nM and “Antagonist”.

On Motilin receptor [1], `CCC[C@@H]1NC(=O)[C@@H](C(C)C)NC(=O)[C@@H](Cc2ccccc2)NCCOc2ccccc2/C=C/CNC1=O` returned an inhibitory constant (Ki) of 78 nM. For the same compound, on Motilin receptor [2], the Activity entry is “Antagonist”. For `CCC[C@@H]1NC(=O)[C@@H](C(C)C)NC(=O)[C@@H](Cc2csc3ccccc23)NCCOc2ccccc2CCCNC1=O` the same measures were 11 nM and “Antagonist”.

Compound `CC[C@H](C)[C@H](NC(=O)[C@@H]1CCCN1C(=O)[C@@H](NC(=O)[C@@H](N)Cc1ccccc1)C(C)C)C(=O)N[C@@H](Cc1ccccc1)C(=O)N[C@H](C(=O)N[C@@H](Cc1ccc(O)cc1)C(=O)NCC(=O)N[C@@H](CCC(=O)O)C(=O)N[C@@H](CC(C)C)C(=O)N[C@@H](CCC(N)=O)C(=O)N[C@@H](CCCNC(=N)N)C(=O)N[C@@H](CCSC)C(=O)N[C@@H](CCC(N)=O)C(=O)N[C@@H](CCC(=O)O)C(=O)N[C@@H](CCCCN)C(=O)N[C@@H](CCC(=O)O)C(=O)N[C@@H](CCCNC(=N)N)C(=O)N[C@@H](CC(N)=O)C(=O)N[C@@H](CCCCN)C(=O)NCC(=O)N[C@@H](CCC(N)=O)C(=O)O)[C@@H](C)O` [MOTILIN] displayed a Ki at Motilin receptor [1] of 0.36 nM. With `CCC[C@@H]1NC(=O)[C@@H](C(C)C)NC(=O)[C@@H](Cc2ccc(O)cc2)NCCCc2ccccc2/C=C/CNC1=O`, on Motilin receptor [1], the Ki was > 10000 nM. Besides, the Activity result at Motilin receptor [2] is “Antagonist”. The matching figures for `CCC[C@@H]1NC(=O)[C@@H](C(C)C)NC(=O)[C@@H](Cc2ccc(O)cc2)NCc2ccccc2CCCCNC1=O`: > 10000 nM and “Antagonist”.

`CC(C)C[C@H]1C(=O)NCCCc2ccccc2OCCN[C@H](Cc2ccc(O)cc2)C(=O)N[C@H](C(C)C)C(=O)N1C` registered a Ki at Motilin receptor [1] of 222 nM. The Activity result on Motilin receptor [2] was “Antagonist”. The matching figures for `CCC[C@@H]1NC(=O)[C@@H](C(C)C)NC(=O)[C@@H](Cc2ccc(O)cc2)N(C(C)=O)CCOc2ccccc2CCCNC1=O`: 6390 nM and “Antagonist”.

For the compound `CCC[C@@H]1NC(=O)[C@@H](C(C)C)NC[C@@H](Cc2ccc(O)cc2)NCCOc2ccccc2CCCNC1=O`, on Motilin receptor [1], the Ki stood at 3240 nM. Further, at Motilin receptor [2], the Activity entry is “Antagonist”. In the case of `CCC[C@@H]1NC(=O)[C@@H](C(C)C)NC(=O)[C@@H](Cc2ccc(O)cc2)NCCc2ccccc2/C=C\CCNC1=O`, on Motilin receptor [1], the Ki is > 10000 nM. Also, on Motilin receptor [2], the Activity entry is “Antagonist”. The matching figures for `CCC[C@H](NC(=O)[C@H](NC(=O)[C@@H](Cc1ccc(O)cc1)NCCOc1ccccc1/C=C/CNC(C)=O)C(C)C)C(N)=O`: > 10000 nM and “Antagonist”. For `CCC[C@@H]1NC(=O)[C@@H](C(C)C)NC(=O)[C@@H](Cc2cccc3ccccc23)NCCOc2ccccc2CCCNC1=O` the same measures were 8.3 nM and “Antagonist”. The matching figures for `CC(C)C[C@@H]1NC(=O)[C@@H](C(C)C)NC(=O)[C@@H](Cc2ccc(O)cc2)NCCOc2ccccc2/C=C/CNC1=O`: 62 nM and “Antagonist”. The compound `CCC[C@@H]1NC(=O)[C@@H](C(C)C)NC(=O)[C@@H](Cc2ccc(O)cc2)NCCc2ccccc2/C=C/CNC1=O` yielded a Ki at Motilin receptor [1] of 9730 nM. Also, the Activity entry at Motilin receptor [2] was “Antagonist”. In the case of `CCC[C@@H]1NC(=O)[C@@H](C(C)C)NC(=O)[C@@H](Cc2ccc(O)cc2)N(C)CCOc2ccccc2CCCNC1=O`, on Motilin receptor [1], the Ki stood at 2780 nM. In addition, the Activity result on Motilin receptor [2] is “Antagonist”. In the case of `CCC[C@H](NC(=O)[C@H](NC(=O)[C@H](N)Cc1ccc(O)cc1)C(C)C)C(N)=O`, the Ki at Motilin receptor [1] is > 10000 nM. For the same compound, at Motilin receptor [2], the Activity entry is “Antagonist”.

Regarding `CCC[C@@H]1NC(=O)[C@@H](C(C)C)NC(=O)[C@@H](Cc2ccc(O)cc2)NCCCc2ccccc2CCCNC1=O`, the Ki on Motilin receptor [1] was > 10000 nM. Moreover, the Activity result at Motilin receptor [2] is “Antagonist”. The matching figures for `CCC[C@@H]1NC(=O)[C@@H](C(C)C)NC(=O)[C@H](Cc2ccc(O)cc2)NCCOc2ccccc2/C=C/CNC1=O`: > 10000 nM and “Antagonist”. The matching figures for `CC(C)[C@H]1NC(=O)[C@@H](Cc2ccc(O)cc2)NCCOc2ccccc2/C=C/CNC(=O)[C@H](Cc2ccccc2)NC1=O`: 185 nM and “Antagonist”. For `CCC[C@@H]1NC(=O)[C@@H](C)NC(=O)[C@@H](Cc2ccc(O)cc2)NCCOc2ccccc2/C=C/CNC1=O` the same measures were 196 nM and “Antagonist”.
